According to ChEMBL document CHEMBL1148400, “Synthesis of nitro esters of prednisolone, new compounds combining pharmacological properties of both glucocorticoids and nitric oxide” (J Med Chem, 2004):
Converted amounts (≈) assume the structure as drawn.

Tests used:
[1] = molecular target: T1, Glucocorticoid receptor (Homo sapiens) (UniProt P04150); experiment: Inhibition of [3H]dexamethasone binding to glucocorticoid receptor of human blood mononuclear cells
T1 sequence (whole entry): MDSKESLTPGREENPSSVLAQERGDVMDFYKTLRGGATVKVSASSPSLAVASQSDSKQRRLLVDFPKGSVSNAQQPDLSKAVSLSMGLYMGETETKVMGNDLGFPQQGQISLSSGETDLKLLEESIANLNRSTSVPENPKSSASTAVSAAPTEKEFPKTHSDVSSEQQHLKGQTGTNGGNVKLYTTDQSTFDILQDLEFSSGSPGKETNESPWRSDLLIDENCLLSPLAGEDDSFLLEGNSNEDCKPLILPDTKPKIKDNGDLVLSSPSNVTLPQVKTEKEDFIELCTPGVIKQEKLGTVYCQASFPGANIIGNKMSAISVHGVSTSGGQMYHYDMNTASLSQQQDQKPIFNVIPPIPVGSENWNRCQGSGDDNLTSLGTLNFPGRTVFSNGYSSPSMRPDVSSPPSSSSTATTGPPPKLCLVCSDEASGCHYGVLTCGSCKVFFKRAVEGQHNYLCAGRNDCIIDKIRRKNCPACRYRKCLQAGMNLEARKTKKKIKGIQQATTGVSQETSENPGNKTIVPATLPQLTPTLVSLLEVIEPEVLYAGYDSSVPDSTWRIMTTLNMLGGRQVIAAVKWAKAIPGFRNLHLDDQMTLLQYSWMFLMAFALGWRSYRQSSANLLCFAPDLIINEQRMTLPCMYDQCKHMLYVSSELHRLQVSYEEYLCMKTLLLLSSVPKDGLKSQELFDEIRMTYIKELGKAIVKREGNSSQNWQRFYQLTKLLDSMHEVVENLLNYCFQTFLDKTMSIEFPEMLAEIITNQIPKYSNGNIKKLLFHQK
Outline: (§1)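 PBMC isolated from human blood by histopaque gradient; 1×10^6 cells in RPMI with 1% glutamine given 50 nM [3H]dexamethasone plus compound at 1 μM (from 10 mM DMSO stock; control 0.1% DMSO), 1 h at 37 °C. Four ice-cold PBS washes, bound label by scintillation minus nonspecific binding; fmol/mL and % specific displacement; n = 3.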

[2] = molecular target: T1, Glucocorticoid receptor (Homo sapiens); experiment: Displacement of [3H]dexamethasone from glucocorticoid receptor of human blood mononuclear cells at 1 uM; outline: as §1
[3] = Water solubility was determined; format: ADME
Outline: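 Excess compound stirred in pH 7.4 phosphate buffer 3 h (25 °C), filtered 0.45 μm; saturated solution absorbance read at each compound's UV maximum and concentration derived against a standard solution; reported in mM.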

Mus musculus = species on record: Mus musculus; experiment: Compound was tested for the inhibition of neutrophil (PMN) extravasation in the zymosan-induced peritonitis mouse; format: functional; design: unit: PMN per peritoneal cavity
Outline: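 Mice dosed i.p. at 13.8 μmol/kg (equimolar to 5 mg/kg prednisolone) 1 h before i.p. zymosan (1 mg in 0.5 mL saline); vehicle peanut oil. Polymorphonuclear cells recruited per peritoneal cavity counted at 4 h; % inhibition vs vehicle group; mean ± SEM, n = 5 mice/group; ANOVA with Bonferroni.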

Row | Structure (SMILES) | [3H]dexamethasone bound [1] | Displacement [2] | solubility [3] | Activity (Mus musculus)
1 | C[C@]12C=CC(=O)C=C1CCC1C2[C@@H](O)C[C@@]2(C)C1CC[C@]2(O)C(=O)COC(=O)c1ccccc1CO[N+](=O)[O-] (some centres undefined) | 8.7 fmol/mL | 30% | – | –
2 | C[C@]12C=CC(=O)C=C1CCC1C2[C@@H](O)C[C@@]2(C)C1CC[C@]2(O)C(=O)COC(=O)CN1CCC(CCCO[N+](=O)[O-])CC1 (some centres undefined) | 2.3 fmol/mL | 81% | 150 µM (≈ 88.3 µg/mL) | –
3 | C[C@]12C=CC(=O)C=C1CCC1C2[C@@H](O)C[C@@]2(C)C1CC[C@]2(O)C(=O)COC(=O)CN1CCN(CCCO[N+](=O)[O-])CC1 (some centres undefined) | 2.1 fmol/mL | 83% | 53300 µM (≈ 31400 µg/mL) | 7800000
4 | C[C@]12C=CC(=O)C=C1CCC1C2[C@@H](O)C[C@@]2(C)C1CC[C@]2(O)C(=O)COC(=O)CCCO[N+](=O)[O-] (some centres undefined) | 1.6 fmol/mL | 87% | – | 9100000
5 | C[C@]12C=CC(=O)C=C1CCC1C2[C@@H](O)C[C@@]2(C)C1CC[C@]2(O)C(=O)COC(=O)c1ccc(CO[N+](=O)[O-])cc1 (some centres undefined) | 6.6 fmol/mL | 47% | 7 µM (≈ 3.78 µg/mL) | 4100000
6 | C[C@]12C=CC(=O)C=C1CCC1C2[C@@H](O)C[C@@]2(C)C1CC[C@]2(O)C(=O)COC(=O)CN1CCC(CCO[N+](=O)[O-])CC1 (some centres undefined) | 1.7 fmol/mL | 86% | 710 µM (≈ 408 µg/mL) | –
7 | C[C@]12C=CC(=O)C=C1CC[C@@H]1[C@@H]2[C@@H](O)C[C@@]2(C)[C@H]1CC[C@]2(O)C(=O)CO [PREDNISOLONE] | 5.5 fmol/mL | 56% | 270 µM (≈ 97.3 µg/mL) | –
8 | C[C@]12C=CC(=O)C=C1CCC1C2[C@@H](O)C[C@@]2(C)C1CC[C@]2(O)C(=O)COC(=O)CN1CCN(CCO[N+](=O)[O-])CC1 (some centres undefined) | 4.2 fmol/mL | 66% | 21300 µM (≈ 12300 µg/mL) | 9000000
9 | C[C@]12C=CC(=O)C=C1CCC1C2[C@@H](O)C[C@@]2(C)C1CC[C@]2(O)C(=O)COC(=O)c1ccc(CO)cc1 (some centres undefined) | 5.3 fmol/mL | 57% | – | –
10 | C[C@]12C=CC(=O)C=C1CCC1C2[C@@H](O)C[C@@]2(C)C1CC[C@]2(O)C(=O)COC(=O)c1cccc(CO[N+](=O)[O-])c1 (some centres undefined) | 19.8 fmol/mL | – | – | –
